Series [1] deals with P388. In words: (§1) Highest nontoxic optimal dose administered intraperitoneally after inoculation of P388 leukemia cells. Format: functional, Mus musculus. Put shortly:
(§2)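 Mice were inoculated with 10^6 P388 leukemia cells. Drug was given intraperitoneally in 30% v/v EtOH/water on days 1, 5 and 9 after inoculation. OD is the highest nontoxic dose in mg/kg per day.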

Series [2] in a line: Lipophilicity (Rm). The settings on record: chromatographic, drug cations at pH 1-2. Format: physicochemical.
In series [3] the test system is P388. The series is described as follows: (§3) The % increase in lifespan of treated animals over that of control group of animals injected with tumor alone. It is filed as functional, Mus musculus.
For another series, the system named is L1210. In words: In vitro inhibitory dose that reduces L1210 cell line by 50% when added for a period of 70h. It is filed as functional. To be noted: Mus musculus, L1210, 70 h; read-out: ID50 (the source's name). The method in brief: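 L1210 cultures were exposed to drug for 70 h, and cells were then counted. IC50 is the drug concentration (nM) that reduces cell numbers to 50% of untreated controls.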

In series [4] the test system is P388. The series is described as §3. Format: functional, Mus musculus. This is another data set of the same source.
Series [5] is described as follows: Chromatographic measure of drug lipophilicity determined for drug cations was evaluated. It is filed as physicochemical.
For series [6], the system named is P388. The description is as §1. Format: functional, Mus musculus. Put shortly:
as §2
The source holds these as a separate data set.

A value given as a limit tells only on which side of the number the result lay.

As usually defined, the ILS is how much longer treated animals lived than controls. A high value points to much gain in survival. `O=C(CCNc1c2ccccc2nc2ccccc12)NCCNc1c2ccccc2nc2ccccc12` displayed an OD in the series with P388 [1] of 50 mg/kg. This molecule gave a Rm in series [2] of -0.43. This molecule gave an ILS in the series on P388 [3] below 20%. For the same molecule, in the series with L1210, the IC50 was above 3500 nM.
The corresponding values for `Cn1nc(C(=O)NCCCCNc2c3ccccc3nc3ccccc23)cc1C(=O)NCCCCNc1c2ccccc2nc2ccccc12` are 8.9 mg/kg, 0.11, 26% and 24 nM.
The corresponding values for `O=C(CCNc1c2ccccc2nc2ccccc12)NCCCNc1c2ccccc2nc2ccccc12` are 15 mg/kg, -0.28, below 20% and above 3500 nM.
In turn, `c1ccc2c(NCCCCCCCNc3c4ccccc4nc4ccccc34)c3ccccc3nc2c1` returned an OD in the series on P388 [1] of 8.9 mg/kg. This molecule came in with a Rm in series [2] of 0.21. The same molecule registered an ILS with P388 [3] below 20%. The IC50 in the series on L1210 stood at 50 nM.
The corresponding values for `O=C(CNc1c2ccccc2nc2ccccc12)NCCCNc1c2ccccc2nc2ccccc12` are 50 mg/kg, -0.24, below 20% and above 3500 nM.
The like results for `c1ccc2c(NCCCCCNc3c4ccccc4nc4ccccc34)c3ccccc3nc2c1` were, in that order, 20 mg/kg, 0.02, below 20% and 3700 nM.
The like results for `Cn1nc(C(=O)NCCNc2c3ccccc3nc3ccccc23)cc1C(=O)NCCNc1c2ccccc2nc2ccccc12` were, in that order, 20 mg/kg, -0.3, 46% and 13 nM.
Molecule `c1ccc2c(NCCNCCNCCNc3c4ccccc4nc4ccccc34)c3ccccc3nc2c1` showed an OD in the series with P388 [1] of 10 mg/kg. In series [2], this molecule showed a Rm of -0.9. Further, the ILS in the series with P388 [3] is given as below 20%. Moreover, the IC50 with L1210 came to 2900 nM.
`c1ccc2c(NCCCN3CCN(CCCNc4c5ccccc5nc5ccccc45)CC3)c3ccccc3nc2c1`: the OD in the series on P388 [1] and in the series on P388 [6] was 3 mg/kg in each case. In addition, the Rm in series [2] and in series [5] was -0.72 each time. The ILS in the series on P388 [4] and in the series with P388 [3] was below 20% in each case.
On to `c1ccc2c(NCCCCNc3c4ccccc4nc4ccccc34)c3ccccc3nc2c1`, for which the OD in the series on P388 [1] was found to be 30 mg/kg. In series [2], this molecule yielded a Rm of -0.21. Further, the ILS in the series with P388 [3] was below 20%. Also, in the series with L1210, the IC50 was 10800 nM.
The corresponding values for `CN(CCCNc1c2ccccc2nc2ccccc12)CCCNc1c2ccccc2nc2ccccc12` are 10 mg/kg, -0.65, below 20% and 780 nM.
With `c1ccc2c(NCCCNCCNCCCNc3c4ccccc4nc4ccccc34)c3ccccc3nc2c1`, the OD in the series with P388 [1] worked out at 10 mg/kg. The molecule also registered a Rm in series [2] of -0.86. This molecule also displayed an ILS in the series on P388 [3] below 20%. Further, the IC50 with L1210 was determined as 560 nM.
In the series on P388 [1], `c1ccc2c(NCCCCCCCCNc3c4ccccc4nc4ccccc34)c3ccccc3nc2c1` showed an OD of 8.9 mg/kg. In series [2], this molecule returned a Rm of 0.28. Besides, in the series on P388 [3], the ILS was below 20%. In the series on L1210, the IC50 is 170 nM.
`c1ccc2c(NCCCCCCCCCCNc3c4ccccc4nc4ccccc34)c3ccccc3nc2c1` showed an OD with P388 [1] of 5.9 mg/kg. In addition, in series [2], the Rm was 0.45. The ILS in the series on P388 [3] was below 20%. The IC50 in the series with L1210 worked out at 280 nM.
The like results for `Nc1c2ccccc2nc2ccccc12` [AMINACRINE] were, in that order, 20 mg/kg, -0.08, below 20% and 1900 nM.
In the case of `c1ccc2c(NCCCNCCCNc3c4ccccc4nc4ccccc34)c3ccccc3nc2c1`, in the series with P388 [1], the OD was found to be 5 mg/kg. For the same molecule, in series [2], the Rm is -0.53. The ILS in the series with P388 [3] is reported as below 20%. Besides, the IC50 in the series with L1210 amounted to 480 nM.
The corresponding values for `Cn1nc(C(=O)NCCCNc2c3ccccc3nc3ccccc23)cc1C(=O)NCCCNc1c2ccccc2nc2ccccc12` are 20 mg/kg, 0, 65% and 55 nM.
Molecule `c1ccc2c(NCCN3CCN(CCNc4c5ccccc5nc5ccccc45)CC3)c3ccccc3nc2c1` yielded an OD in the series with P388 [1] of 3 mg/kg. In addition, the Rm in series [2] is recorded as -0.77. The ILS with P388 [3] is given as below 20%. In the series with L1210, the IC50 turned out to be 78 nM.
With `c1ccc2c(NCCCCCCCCCNc3c4ccccc4nc4ccccc34)c3ccccc3nc2c1`, the OD in the series with P388 [1] is 5.9 mg/kg. In series [2], this molecule yielded a Rm of 0.4. The molecule further displayed an ILS with P388 [3] below 20%. For the same molecule, the IC50 in the series on L1210 worked out at 160 nM.
`c1ccc2c(NCCCCNCCCNc3c4ccccc4nc4ccccc34)c3ccccc3nc2c1` displayed an OD with P388 [1] of 10 mg/kg. This molecule also yielded a Rm in series [2] of -0.39. In the series on P388 [3], the ILS is reported as below 20%. Also, the IC50 with L1210 came out at 29 nM.
As to `O=C(CNc1c2ccccc2nc2ccccc12)NCCNc1c2ccccc2nc2ccccc12`, the OD with P388 [1] is 50 mg/kg. In addition, the Rm in series [2] was -0.41. In the series on P388 [3], the ILS is reported as below 20%. Further, in the series with L1210, the IC50 was above 4000 nM.
The like results for `c1ccc2c(NCCCCCCNc3c4ccccc4nc4ccccc34)c3ccccc3nc2c1` were, in that order, 13.3 mg/kg, 0.15, below 20% and 110 nM.
The like results for `O=C(CCCNc1c2ccccc2nc2ccccc12)NCCCNc1c2ccccc2nc2ccccc12` were, in that order, 50 mg/kg, -0.12, below 20% and above 3500 nM.
The corresponding values for `O=C(CCCNc1c2ccccc2nc2ccccc12)NCCNc1c2ccccc2nc2ccccc12` are 50 mg/kg, -0.19, below 20% and above 3500 nM.
